In ChEMBL document CHEMBL3580545, “Steroidal Alkaloids from Veratrum nigrum Enhance Glucose Uptake in Skeletal Muscle Cells” (J Nat Prod, 2015) one finds IC50 and Activity data, which are given here for 6 compounds.

Assay [1] has as its target T1, Tyrosine-protein phosphatase non-receptor type 1 (Homo sapiens, UniProt P18031).
T1 sequence (P18031 whole entry): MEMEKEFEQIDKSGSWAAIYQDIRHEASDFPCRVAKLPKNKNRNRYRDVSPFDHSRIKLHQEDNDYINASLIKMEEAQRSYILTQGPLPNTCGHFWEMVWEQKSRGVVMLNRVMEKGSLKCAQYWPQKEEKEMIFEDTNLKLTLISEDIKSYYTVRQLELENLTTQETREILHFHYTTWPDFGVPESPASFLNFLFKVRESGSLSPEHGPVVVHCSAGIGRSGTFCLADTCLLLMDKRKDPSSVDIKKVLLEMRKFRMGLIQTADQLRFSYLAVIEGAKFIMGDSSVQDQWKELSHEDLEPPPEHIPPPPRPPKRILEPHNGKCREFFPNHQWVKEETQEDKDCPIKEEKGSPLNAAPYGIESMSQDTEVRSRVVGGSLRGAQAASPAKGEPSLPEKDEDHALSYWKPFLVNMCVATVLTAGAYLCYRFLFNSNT
The assay is described as follows: Inhibition of PTP1B (unknown origin) using p-nitrophenyl phosphate as substrate after 30 mins. The method, boiled down:
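PTP1B (source not stated) 0.05−0.1 μg with 2 mM p-nitrophenyl phosphate in 50 mM citrate pH 6.0, 0.1 M NaCl, 1 mM EDTA, 1 mM dithiothreitol, ± test compound; 37 °C for 30 min, quenched with 10 M NaOH; p-nitrophenol read at 405 nm; IC50 determined.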

Assay [2] relates to C2C12. In words: Induction of 2-deoxy-[3H]-glucose uptake in mouse C2C12 cells at 5 uM after 2 hrs by liquid scintillation counting analysis. It counts as functional, cell-based. The method, boiled down: (§1)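 C2C12 myoblasts grown in DMEM/10% FBS, differentiated at confluence in 1% FBS DMEM to day 4. Myotubes serum-starved 3 h (0.2% BSA), 1 h in KRPH buffer pH 7.4, then compound (0.1% DMSO) for 2 h. Uptake of 0.5 μCi/mL 2-deoxy-[3H]-glucose plus 100 μM 2-deoxy-D-glucose for 10 min. Ice-cold PBS wash, SDS/NaOH lysis, scintillation counting normalized to protein. Three independent experiments in triplicate, mean ± SEM.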

In assay [3] the test system is C2C12. In words: Potentiation of insulin-induced 2-deoxy-[3H]-glucose uptake in mouse C2C12 cells at 5 uM preincubated with cells followed by insulin induction for 30 mins by liquid scintillation counting analysis. In kind it is functional, cell-based. In a few lines: (§2)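 Differentiated C2C12 myotubes, serum-starved 3 h then 1 h in KRPH buffer pH 7.4, given compound (0.1% DMSO), then 100 nM insulin for 30 min. 2-Deoxy-[3H]-glucose (0.5 μCi/mL) with 100 μM 2-deoxy-D-glucose taken up for 10 min. Cells washed in cold PBS, lysed in 0.1% SDS/0.5 M NaOH, scintillation counted and normalized to total protein. Mean ± SEM, three experiments in triplicate.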

The subject of assay [4] is C2C12. In words: Induction of 2-deoxy-[3H]-glucose uptake in mouse C2C12 cells at 10 uM after 2 hrs by liquid scintillation counting analysis relative to control. In kind it is functional. In a few lines: as §1
In assay [5] the test system is C2C12. In words: Potentiation of insulin-induced 2-deoxy-[3H]-glucose uptake in mouse C2C12 cells at 10 uM preincubated with cells followed by insulin induction for 30 mins by liquid scintillation counting analysis relative to control. It counts as functional. The method, boiled down:
as §2

For assay [6], the system named is C2C12. In words: Potentiation of insulin-induced 2-deoxy-[3H]-glucose uptake in mouse C2C12 cells at 30 uM preincubated with cells followed by insulin induction for 30 mins by liquid scintillation counting analysis relative to control. It counts as functional. In a few lines:
as §2

For assay [7], the system named is C2C12. In words: Induction of 2-deoxy-[3H]-glucose uptake in mouse C2C12 cells at 30 uM after 2 hrs by liquid scintillation counting analysis. In kind it is functional, cell-based. The method, boiled down:
as §1

Activity calls are given as the source filed them. The calls are words filed in the database; no cut-off is given here. Where only a bound is given, the exact number is not on record here.

As to `CC1=C2C(=O)[C@H]3[C@@H](CC=C4C[C@@H](OC=O)CC[C@@]43C)[C@@H]2CC[C@]12O[C@@H]1C[C@H](C)CN[C@H]1[C@H]2C`, the IC50 (as a rule, the midpoint of a concentration-inhibition curve) in assay [1] came out at 11.3 µM. Moreover, the result in the assay with C2C12 [2] and with C2C12 [3] was Active. Also, the values for the Activity in the assay with C2C12 [4] and in the assay with C2C12 [5] were 15% and 49.9%, respectively.

In assay [1], `C[C@H]1CC[C@@H]2N(C1)C[C@H]1[C@@H]3C[C@H]4[C@@H](CC=C5C[C@@H](OC=O)CC[C@@]54C)[C@@H]3C[C@H](O)[C@@H]1[C@]2(C)O` displayed an IC50 greater than 30 µM.

As to `CN(CCOc1ccc(CC2SC(=O)NC2=O)cc1)c1ccccn1` (stereo not drawn) [ROSIGLITAZONE], the Activity in the assay on C2C12 [6] was 47.3%. Moreover, the outcome in the assay on C2C12 [7] was Active.

On to `C[C@@H]1CN[C@H]2[C@@H](C)[C@@]3(CC[C@@H]4C(=C[C@H]5[C@H]4CC=C4C[C@@H](O)CC[C@@]45C)[C@@]3(C)O)O[C@@H]2C1`, for which the IC50 in assay [1] is greater than 30 µM.

`CC1=C2C(=O)[C@H]3[C@@H](CC[C@@H]4C[C@@H](O)C[C@@H](O)[C@@]43C)[C@@H]2CC[C@]12O[C@@H]1C[C@H](C)CN[C@H]1[C@H]2C` registered an IC50 in assay [1] greater than 30 µM.

`CC(=O)O[C@H]1CC[C@@]2(C)C(=CC[C@H]3c4ccc([C@H](C)[C@@H]5NC[C@@H](C)C[C@H]5O)c(C)c4C[C@@H]32)C1` yielded an IC50 in assay [1] of 4.7 µM. The Activity amounted to 24.8% in the assay with C2C12 [4] and 56% in the assay on C2C12 [5].
